Assay results reported in ChEMBL document CHEMBL1126566, “Studies on analogues of classical antifolates bearing the naphthoyl group in place of benzoyl in the side chain” (J Med Chem, 1993).

Legend:
[1] = Activity relative to saturating aminopterine at 100 uM against CCRF-CEM Folyl-polyglutamate synthetase; assay type: ADME; settings: human
Method in brief: (§1)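 FPGS from CCRF-CEM cells: freeze-thawed lysates fractionated by (NH₄)₂SO₄ (0–40% saturation pellet) and gel sieving, stored at –90 °C in 20% glycerol, free of detectable γ-glutamyl hydrolase. Product was separated on DEAE-cellulose minicolumns. Run in duplicate or triplicate, and each experiment was repeated at least once.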

[2] = biological target: T1, Folylpolyglutamate synthase, mitochondrial (Mus musculus) (UniProt P48760); assay: Specific activity of L1210 Folyl-polyglutamate synthase
T1 sequence (whole entry): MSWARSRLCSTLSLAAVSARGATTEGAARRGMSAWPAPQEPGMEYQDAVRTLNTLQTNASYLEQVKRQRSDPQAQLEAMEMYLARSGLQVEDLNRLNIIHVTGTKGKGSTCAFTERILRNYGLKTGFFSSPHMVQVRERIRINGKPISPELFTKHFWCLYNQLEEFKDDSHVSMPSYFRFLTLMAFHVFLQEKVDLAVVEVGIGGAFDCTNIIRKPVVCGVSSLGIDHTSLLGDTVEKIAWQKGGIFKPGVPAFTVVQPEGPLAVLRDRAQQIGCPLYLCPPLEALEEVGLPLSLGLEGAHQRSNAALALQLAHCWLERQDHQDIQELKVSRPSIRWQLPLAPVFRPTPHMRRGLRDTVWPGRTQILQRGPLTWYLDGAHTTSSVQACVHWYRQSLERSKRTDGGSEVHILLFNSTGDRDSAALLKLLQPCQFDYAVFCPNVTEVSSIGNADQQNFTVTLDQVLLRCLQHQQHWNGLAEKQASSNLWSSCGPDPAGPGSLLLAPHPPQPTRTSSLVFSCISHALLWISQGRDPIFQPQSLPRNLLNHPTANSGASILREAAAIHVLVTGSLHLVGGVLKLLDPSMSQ
Method in brief: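 FPGS from L1210 cells was assayed by [³H]glutamate ligation, like the human enzyme assay. Each folate substrate was at 100 μM, and only specific activity was measured.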

[3] = tested on: Folyl-polyglutamate synthase; assay: Michaelis-Menten constant was determined against CCRF-CEM Folyl-polyglutamate synthase; assay type: ADME; settings: human, folylpolyglutamate synthase from CCRF-CEM cells; method in brief: as §1
L1210 [4] = assay: Tested for the ability to inhibit growth in vitro against L1210; assay type: functional, cell-based; settings: Mus musculus
HL-60 = assay: Tested for the ability to inhibit growth in vitro against HL60; assay type: functional, cell-based; settings: Homo sapiens
L1210 [5] = assay: Tested for transport into L1210 cells measured as cell influx; assay type: functional, cell-based, Mus musculus
Dihydrofolate reductase = biological target: T2, Dihydrofolate reductase (Mus musculus, UniProt P00375); assay: Inhibitory activity of Dihydrofolate reductase in L1210 cells; assay type: cell-based
T2 sequence (P00375 whole entry): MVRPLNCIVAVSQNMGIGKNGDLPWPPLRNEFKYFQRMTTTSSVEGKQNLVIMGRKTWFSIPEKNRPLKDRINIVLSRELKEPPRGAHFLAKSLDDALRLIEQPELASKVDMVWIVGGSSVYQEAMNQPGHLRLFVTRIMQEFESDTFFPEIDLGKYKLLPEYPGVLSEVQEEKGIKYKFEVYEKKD

CCRF-CEM = assay: (§2) Percent inhibition of Folyl-polyglutamate synthase from CCRF-CEM cells; assay type: cell-based; design: concentration or dose not given beside the values; settings: Homo sapiens, dose or concentration not given here
Method in brief: (§3)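 FPGS was partially purified from CCRF-CEM cells by (NH₄)₂SO₄ fractionation and gel sieving, with no detectable γ-glutamyl hydrolase. Product was separated on DEAE-cellulose. Percent inhibition is reported.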

CCRF S-180 = assay: Tested for the ability to inhibit growth in vitro against S180; assay type: functional, cell-based; settings: Mus musculus
Mus musculus [6] = assay: Antitumor activity against E0771 mammary adenocarcinoma in mice at 3 mg/kg(5 days) was determined and tumor volume at day 7 was reported; assay type: functional
Method in brief: (§4)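 Mice bearing implanted E0771 mammary adenocarcinoma, five per test group. Dosing was daily for 5 days, starting on day 3 after implantation. Tumor volume (mm³) was calculated as 4/3πr³ and is also expressed as treated/control (%).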

Mus musculus [7] = assay: Antitumor activity against E0771 mammary adenocarcinoma in mice at 6 mg/kg(5 days) was determined and […] at day 7 was reported; assay type: functional
Method in brief: (§5)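 E0771 mammary adenocarcinoma implanted in mice, five mice per group. Treatment was given daily for 5 days, starting day 3 after implantation. Tumor volume was calculated as 4/3πr³ and averaged on days 7, 10 and 14. T/C (%) is the treated/control tumor volume. Toxic deaths were recorded.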

Mus musculus [8] = assay: Antitumor activity against E0771 mammary adenocarcinoma in mice at 6 mg/kg(5 days) was determined and tumor volume at day 7 was reported; assay type: functional; method in brief: as §4
Mus musculus [9] = assay: Antitumor activity against E0771 mammary adenocarcinoma in mice at 6 mg/kg(5 days) was determined and tumor volume at day 10 was reported; assay type: functional; method in brief: as §4
Mus musculus [10] = assay: Antitumor activity against E0771 mammary adenocarcinoma in mice at 3 mg/kg(5 days) was determined and […] at day 14 was reported; assay type: functional; method in brief: as §5
Mus musculus [11] = assay: Antitumor activity against E0771 mammary adenocarcinoma in mice at 3 mg/kg(5 days) was determined and […] at day 7 was reported; assay type: functional; method in brief: as §5
Mus musculus [12] = assay: Antitumor activity against E0771 mammary adenocarcinoma in mice at 3 mg/kg(5 days) was determined and […] at day 10 was reported; assay type: functional; method in brief: as §5
Mus musculus [13] = assay: Antitumor activity against E0771 mammary adenocarcinoma in mice at 6 mg/kg(5 days) was determined and tumor volume at day 14 was reported; toxic indicates 4 toxic deaths; assay type: organism-based; design: dose 6 mg/kg; settings: in vivo, 120 h; method in brief: as §5
Mus musculus [14] = assay: Antitumor activity against E0771 mammary adenocarcinoma in mice at 6 mg/kg(5 days) was determined and […] at day 14 was reported; toxic indicates 4 toxic deaths; assay type: organism-based; design: dose 6 mg/kg; settings: in vivo, 120 h; method in brief: as §5
Mus musculus [15] = assay: Antitumor activity against E0771 mammary adenocarcinoma in mice at 3 mg/kg(5 days) was determined and tumor volume at day 14 was reported; assay type: functional; method in brief: as §4
Mus musculus [16] = assay: Antitumor activity against E0771 mammary adenocarcinoma in mice at 3 mg/kg(5 days) was determined and tumor volume at day 10 was reported; assay type: functional; method in brief: as §4
Mus musculus [17] = assay: Antitumor activity against E0771 mammary adenocarcinoma in mice at 6 mg/kg(5 days) was determined and […] at day 10 was reported; assay type: functional; method in brief: as §5
[18] = as §2; assay type: cell-based, Homo sapiens; method in brief: as §3

Row | SMILES | Relative Vmax [1] | Specific activity (pM hr-1 (mg of protein)-1) [2] | IC50 (L1210 [4]) | IC50 (HL-60) | Ki (L1210 [5]) | Ki (Dihydrofolate reductase) | IC50 (CCRF S-180) | other results
1 | Nc1nc(N)c2nc(CNc3ccc(C(=O)N[C@@H](CCC(=O)O)C(=O)O)cc3)cnc2n1 [AMINOPTERIN] | 1 | 1.91 |  |  |  |  |  | Km [3]: 4.1 µM
2 | Nc1nc(N)c2nc(CNc3ccc(C(=O)NC(CCC(=O)O)C(=O)O)c4ccccc34)cnc2n1 (stereo not given) | 0.03 | 0.41 | 6 nM | 4.6 nM | 920 nM | 0.00455 nM | 5.9 nM | inhibition (CCRF-CEM): 12%
3 | Cc1c(CNc2ccc(C(=O)NC(CCC(=O)O)C(=O)O)c3ccccc23)cnc2nc(N)nc(N)c12 (stereo not given) | 0.02 |  | 3.9 nM | 0.74 nM | 1310 nM | 0.00508 nM | 3.8 nM | Tumor volume (Mus musculus [6]): 113 mm**3; T/C (Mus musculus [7]): 39%; Tumor volume (Mus musculus [8]): 87 mm**3; Tumor volume (Mus musculus [9]): 42 mm**3; T/C (Mus musculus [10]): 60%; T/C (Mus musculus [11]): 51%; T/C (Mus musculus [12]): 68%; Tumor volume (Mus musculus [13]): Toxic; T/C (Mus musculus [14]): Toxic; Tumor volume (Mus musculus [15]): 1048 mm**3; Tumor volume (Mus musculus [16]): 421 mm**3; T/C (Mus musculus [17]): 7%; IC50 [18]: 69000 nM
4 | Nc1nc(N)c2cc(CNc3ccc(C(=O)NC(CCC(=O)O)C(=O)O)c4ccccc34)ccc2n1 (stereo not given) |  |  | 6.1 nM | 0.65 nM | 900 nM | 0.0052 nM | 3.9 nM | 
